This is a sample that favours compounds with a hit; in the whole collection about 8.9% have one here.
Dynein cargo inh: dynein cargo transport inhibition; 3617.4 mouse cells, GR-EGFP nuclear translocation imaging; test concentration mostly 20 µM; stimulated with dexamethasone, 1 µM; hits give low values; z-score, hits read low; 220,000 compounds, 0.47% hits; AID 1381;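 active = plate z-score of nuclear minus cytoplasmic receptor signal below a set negative limit, without overly bright fluorescence or cell loss, cut at about -3.5 in these data, passing the limit was not always enough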;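 also: z-score of nuclear minus cytoplasmic ring GR-EGFP intensity difference per well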
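Also added – dexamethasone, 1.0 µM final · Buffer or medium – tet-free, stripped-serum medium · Schedule – induction 48 h, compound 1 h, agonist 30 min · Detection – formaldehyde fixation, Hoechst nuclear stain, 10x automated fluorescence imaging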
MT stabilizer: stabilizes microtubules in HeLa cells; AID 2205; % tubulin-high responders, % at 10 µM; HeLa tubulin immunostaining HCS, 24 h; share of cells brighter than vehicle mean+2SD; 200,000 compounds, 0.83% hits;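 active = plate Z-score above 3 for both tubulin-high and condensed-nucleus cell shares, with cell loss under 80%, at 10 µM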;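 also: anti alpha tubulin signal scored within the nucleus-defined area of each cell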
L major viab: inhibitors of Leishmania major promastigote growth; 200,000 compounds, 9% hits; inhibition, % at 10 µM; Leishmania major promastigotes, resazurin fluorescence viability; in the data active = inhibition above about 50%;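 also: promastigotes grown with compound for 44 hours at 28 °C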
HSV augment: HSV replication enhancement | HSV replication augmentation in cells, fold increase | maximum fold increase | 220,000 compounds, 0.005% hits | AID 1956; in the data active = maximum fold increase above about 1.5; tested in PC3 cells
bCat nuc transl: beta-catenin nuclear translocation modulation | HeLa beta-catenin nuclear translocation, immunofluorescence imaging | nuclear translocation activity, % at 5 µM | 190,000 compounds, 0.3% hits;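 active = nuclear translocation activity above 50% at 5 µM, with a well cell count of 50 or more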;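 also: per-cell ratio of nuclear to cytoplasmic median beta-catenin stain intensity; plate controls were DMSO negative control for no effect and GSK-3 inhibitor IX positive control for full effect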
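test system = HeLa cells, endogenous beta-catenin | dosing = single 5 µM dose plus 0.02–20 µM confirmation series | times = compound treatment 24 h, 37°C, 5% CO2 | technique = beta-catenin immunofluorescence imaging with DAPI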
Active calls of the source: *; i = inactive; nt = no result shown.

SMILES	Dynein cargo inh	MT stabilizer	L major viab	HSV augment	bCat nuc transl
COc1ccc(NC(=S)N(Cc2cccnc2)Cc2ccco2)cc1	-0.82	4	91*	i	-3
CC(=O)NC(=S)Nc1cc(C(F)(F)F)ccc1N1CCOCC1	-0.43	2	-3	i	-2
O=S(=O)(NCC(c1cccnc1)N1CCN(c2ccccc2)CC1)c1cccs1 (centres undefined)	-0.34	1	89*	i	nt
CC(=O)NC1=NN(C(C)=O)C(C)(c2ccccc2)S1 (centres undefined)	-0.71	40	-5	i	5
CCCCNCC(O)(c1ccc(Cl)cc1)c1ccc(Cl)cc1	-1.3	6	90*	i	0
c1ccc(-c2nc(-c3cccnc3)n[nH]2)cc1	-0.62	4	-2	i	0
COc1ccc2cc(C(=O)C3CCCN(Cc4cnc(C)s4)C3)ccc2c1 (centres undefined)	-1.6	4	79*	i	-3
Cc1nn(Cc2ccc(Br)cc2)c(C)c1NC(=O)c1nn(C)cc1Cl	-0.49	4	-7	i	2
O=C(NC(Nc1nc2ccccc2s1)(C(F)(F)F)C(F)(F)F)c1ccccc1	0.5	2	19	i	-5
CCOc1ccc(NC(=O)CCC(=O)c2ccc(-c3ccccc3)cc2)cc1	-0.35	2	50*	i	0
O=C(Nc1ccc(Cc2ccncc2)cc1)c1ccc(S(=O)(=O)N2CCCC2)cc1	-0.49	2	99*	i	-3
COCCNC(=O)C1CCC(Cn2c(=S)[nH]c3ccccc3c2=O)CC1 (centres undefined)	0.35	3	0	i	1
COc1ccc(NC(=O)Nc2sc(=S)n(C)c2C)cc1	-0.47	3	1	i	-1
COc1ccc(N(CC(=O)Nc2ccc3c(c2)OCO3)S(=O)(=O)c2ccc(C)cc2)cc1OC	0.14	1	63*	i	-2
Cc1ccc(C)n1-c1cccc(NC(=O)c2ccccc2)c1	2.5	2	76*	nt	-2
COc1ccc(C(=O)CSc2n[nH]c(=O)[nH]c2=O)cc1	0.27	6	-3	i	-6
CCCC12CN3CC(C)(CN(C1)C3c1ccc(OC)cc1)C2=O (centres undefined)	-0.55	2	-6	i	-2
CC(C)(C)NC(=O)Cn1c(SCC(N)=O)nc2ccccc21	0.042	2	-4	i	-2
COc1ccccc1NS(=O)(=O)c1ccc(C)c(NC(=O)NC2CCCCC2)c1	2.3	3	100*	i	-1
Cc1nc2c(ccc3nc(NC(=O)C4CC4)sc32)s1	-0.18	2	23	i	-1
O=C(CN1C(=O)C2CCCN2C(=O)c2ccccc21)Nc1ccccc1-n1cccc1 (centres undefined)	-0.19	5	-7	i	nt
CCN(CCO)Cc1csc2ccc(Br)cc12	1.2	2	99*	i	-3
Cc1ccc(-c2c[n+](CC(=O)c3ccc(Br)cc3)c3n2CCCCC3)cc1	0.4	5	100*	i	-2
CC(=O)Nc1ccc(C(=O)Nc2nc(-c3cccnc3)cs2)cc1	0.63	5	14	i	5
CC(=O)c1cc(-c2ccccc2)n(CCC(=O)NC2CCCC2)c1C	-0.73	2	0	nt	-2
SMILES	Dynein cargo inh	MT stabilizer	L major viab	HSV augment	bCat nuc transl
CCn1cc(C(=O)NCCCN2CCC(C)CC2)c(=O)c2cc(S(=O)(=O)N3CCCC3)ccc21	1.9	5	-2	i	nt
O=C(/C=C\c1ccco1)Oc1cccc2cccnc12	1.9	1	97*	i	-1
O=C(/C=C/c1ccccc1Cl)c1ccc[nH]1	0.75	4	74*	i	nt
CCCCCCCCCCn1c2c(c(=N)c3c1CCC3)CCC2	9	74	100*	i	3
O=C(c1ccc(C(F)(F)F)cc1)C1CCCN(Cc2cccn2-c2ncccn2)C1 (centres undefined)	-0.64	2	71*	i	1
O=C(c1cccs1)C1CCCN(Cc2nc(Cc3ccccc3F)no2)C1 (centres undefined)	0.66	2	78*	i	2
Cc1ccc(NC(=O)c2cc3c(=O)oc4ccccc4c3s2)nc1	-0.063	4	-6	i	1
O=S(=O)(c1ccc(F)cc1)n1ccc(-c2cccc(OCc3c(F)cccc3Cl)c2)n1	-0.09	2	10	i	nt
COc1ccc(NC(=O)c2cc(OC)c(OC)c(OC)c2)cc1S(=O)(=O)N1CCCCC1	0.61	3	15	i	-1
CC(C)[C@H](NC(=O)NCc1ccc(Cl)cc1)C(=O)O	0.55	2	-2	i	0
COc1ccc(CCNC(=O)CNCC2CCCO2)cc1OC (centres undefined)	-0.014	2	-4	i	-4
COC(=O)C1=C(C)N(c2cc(C)cc(C)c2)/C(=C/c2ccco2)C1=O	0.43	2	48	i	-5
COc1ccc(CN(CCC#N)C(=S)NC(=O)c2ccccc2)cc1	0.59	2	60*	i	0
CCCCNCC(=O)Nc1ccc(NC(=O)CNCCCC)cc1	-0.18	3	-2	i	-1
Cc1cc(C)c(S(=O)(=O)c2ccccc2C)c(Cl)n1	0.37	2	101*	i	nt
COc1ccc(C(=O)NCCNC(C)=O)cc1S(=O)(=O)NCc1ccc(Cl)cc1	-0.53	4	1	i	0
COc1cccc(/C=N/NC(N)=S)c1OCc1ccccc1Cl	-0.69	4	30	i	nt
COc1ccc(/C=N/Nc2nc3ccccc3[nH]2)cc1OC	-0.48	4	99*	i	0
CCOC(=O)C(C(=O)Nc1nc2ccccc2s1)C1CCCCC1 (centres undefined)	-0.53	3	85*	i	2
CS(=O)(=O)Nc1ccc(C2=NN(C(=O)c3ccco3)C(c3ccccc3)C2)cc1 (centres undefined)	0.74	2	68*	i	0
CCn1c2ccccc2c2nnc(SCC(=O)N(C)C3CCS(=O)(=O)C3)nc21 (centres undefined)	-0.99	2	66*	i	nt
COc1ccc(/C=C/C(=O)NC(=S)Nc2ccc(N3CCN(C(C)=O)CC3)cc2)cc1	0.76	nt	nt	i	-1
COc1ccc(OC)c(/C(O)=C/C(=O)C(=O)Nc2cc(C)ccc2OC)c1	-1	1	93*	i	nt
CC1(C)CC(=O)/C(=C(\O)c2ccccc2)C(=NCCc2ccccc2)C1	0.34	4	4	i	0

High-throughput results: PubChem, several laboratories
